{
  "source": "ChEMBL document CHEMBL3861950",
  "about": "“Design, synthesis and evaluation of novel 19F magnetic resonance sensitive protein tyrosine phosphatase inhibitors” (Medchemcomm, 2016)",
  "key": {"[1]": {"assay": "Selectivity ratio of IC50 for recombinant FAP1 (unknown origin) to IC50 for recombinant Mycobacterium tuberculosis PTPB"}, "[2]": {"biological_target": "T1, Tyrosine-protein phosphatase non-receptor type 11 (Homo sapiens, UniProt Q06124)", "T1 sequence (Q06124 whole entry)": "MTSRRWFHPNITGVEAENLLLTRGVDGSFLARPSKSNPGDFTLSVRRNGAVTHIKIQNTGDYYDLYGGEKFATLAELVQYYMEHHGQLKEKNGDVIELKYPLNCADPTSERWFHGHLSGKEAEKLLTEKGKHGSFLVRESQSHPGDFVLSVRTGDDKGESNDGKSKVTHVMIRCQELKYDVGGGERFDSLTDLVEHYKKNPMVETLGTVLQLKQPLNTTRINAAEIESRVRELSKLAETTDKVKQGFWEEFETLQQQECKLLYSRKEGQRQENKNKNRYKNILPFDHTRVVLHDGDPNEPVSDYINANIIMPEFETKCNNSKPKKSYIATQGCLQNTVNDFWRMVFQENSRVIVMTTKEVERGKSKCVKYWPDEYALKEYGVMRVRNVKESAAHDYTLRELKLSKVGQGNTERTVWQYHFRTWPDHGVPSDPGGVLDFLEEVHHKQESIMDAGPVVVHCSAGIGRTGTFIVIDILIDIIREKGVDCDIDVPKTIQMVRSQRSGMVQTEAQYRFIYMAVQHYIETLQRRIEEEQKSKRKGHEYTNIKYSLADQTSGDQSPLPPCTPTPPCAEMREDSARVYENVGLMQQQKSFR", "assay": "Inhibition of recombinant SHP2 (unknown origin) using pNPP as substrate by spectrophotometric method", "how_it_was_run": "(§1)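 Recombinant PTP prepared in-house, assayed with pNPP substrate in 50 mM 3,3-dimethylglutarate buffer pH 7.0 containing 1 mM EDTA and 150 mM NaCl at 25 °C, in 96-well format. p-Nitrophenol product was quantified by absorbance at 405 nm. Non-enzymatic pNPP hydrolysis was corrected using a no-enzyme control.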"}, "[3]": {"assay": "Selectivity ratio of IC50 for recombinant PTP1B (unknown origin) to IC50 for recombinant Mycobacterium tuberculosis PTPB"}, "[4]": {"assay": "Selectivity ratio of IC50 for recombinant CD45 (unknown origin) to IC50 for recombinant Mycobacterium tuberculosis PTPB"}, "[5]": {"biological_target": "T2, Tyrosine-protein phosphatase non-receptor type 1 (Homo sapiens, UniProt P18031)", "T2 sequence (P18031 whole entry)": "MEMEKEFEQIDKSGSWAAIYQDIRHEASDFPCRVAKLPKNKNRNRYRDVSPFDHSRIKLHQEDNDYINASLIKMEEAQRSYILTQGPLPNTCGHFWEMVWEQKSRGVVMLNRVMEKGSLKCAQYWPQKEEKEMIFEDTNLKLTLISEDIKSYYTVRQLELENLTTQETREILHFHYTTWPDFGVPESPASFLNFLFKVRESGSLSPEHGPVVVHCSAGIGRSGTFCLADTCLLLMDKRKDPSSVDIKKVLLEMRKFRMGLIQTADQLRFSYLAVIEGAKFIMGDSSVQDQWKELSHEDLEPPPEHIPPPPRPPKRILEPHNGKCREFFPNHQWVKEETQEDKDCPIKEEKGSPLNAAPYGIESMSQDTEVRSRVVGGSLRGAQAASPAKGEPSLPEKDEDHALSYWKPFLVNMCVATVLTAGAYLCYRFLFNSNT", "assay": "Inhibition of recombinant PTP1B (unknown origin) using pNPP as substrate by spectrophotometric method", "how_it_was_run": "as §1"}},
  "data": [
    {"smiles": "Cc1ccc(S(=O)(=O)NNC(=O)COc2ccc3cc(C(O)(C(F)(F)F)C(F)(F)F)c(O)cc3c2)cc1", "values": [
      {"measurement": "Ratio IC50", "setting": "[1]", "value": "> 7"},
      {"measurement": "IC50", "setting": "[2]", "value": 20.3, "unit": "µM"},
      {"measurement": "Ratio IC50", "setting": "[3]", "value": "> 7"},
      {"measurement": "Ratio IC50", "setting": "[4]", "value": "> 7"},
      {"measurement": "IC50", "setting": "[5]", "value": "> 20", "unit": "µM"}
    ]}
  ]
}
